Compound activity from PubChem.
Apaf1 inhib – inhibitors of human Apaf-1 apoptosome; O14727; reconstituted apoptosome caspase-3 activity, DEVD-Rh110 fluorescence; inhibition, % at 20 µM; 0.71% of 330,000 active; AID 489030; active means inhibition of at least 40% at 20 µM;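 further: plate controls were DMSO wells for no effect and DEVD-CHO caspase inhibitor wells for full effect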
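Material: biochemical Apaf-1 apoptosome reconstitution. Medium: Hepes buffer, pH 7.5. Also added: cytochrome c activation, bis-DEVD rhodamine 110 substrate. Timing: 30 min compound preincubation, 50 min activation, room temperature. Measured by: rhodamine 110 fluorescence at Ex 480/Em 540 nm.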
GSTO1 counter – blocks human GSTO1 in RBBP9 counter-screen | P78417 | recombinant GSTO1, activity-based probe fluorescence polarization | inhibition, % at 5.96 µM | 1.1% of 300,000 active | AID 1974;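 active means inhibition above the campaign mean inhibition plus 3 SD, cut at about 35% in these data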;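 further: 0% = GSTO1-1 with DMSO and 100% = wells lacking GSTO1-1 enzyme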
PRMT1 inh – blocks human protein arginine methyltransferase 1; recombinant PRMT1, activity-based probe fluorescence polarization; inhibition, % at 2.79 µM; 1.3% of 370,000 active; Q99873;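 active means inhibition above about 21% made by adding two undisclosed values, limit read from the data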
Target sequence (Q99873 whole entry, looked up): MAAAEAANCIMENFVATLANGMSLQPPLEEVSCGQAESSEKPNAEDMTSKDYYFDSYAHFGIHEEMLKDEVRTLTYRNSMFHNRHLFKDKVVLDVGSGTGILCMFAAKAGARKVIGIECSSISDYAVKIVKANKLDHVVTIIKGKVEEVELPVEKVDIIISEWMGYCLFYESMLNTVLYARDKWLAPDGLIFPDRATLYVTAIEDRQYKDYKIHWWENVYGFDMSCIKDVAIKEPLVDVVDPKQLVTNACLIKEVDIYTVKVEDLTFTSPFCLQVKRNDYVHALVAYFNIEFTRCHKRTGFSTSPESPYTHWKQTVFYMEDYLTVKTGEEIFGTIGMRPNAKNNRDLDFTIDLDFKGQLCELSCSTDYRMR
TDP2 inh – blocks human TDP2 phosphodiesterase activity. O95551. inhibition, % at 12.8 µM. recombinant TDP2, T5PNP hydrolysis, p-nitrophenol absorbance 415 nm. 0.34% of 370,000 active;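 active means inhibition above the mean of all tested compounds plus 3 SD, set per campaign, cut at about 25% in these data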;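 further: 0% = DMSO with enzyme and 100% = buffer with substrate but no TDP2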
Target sequence (O95551 whole entry, looked up): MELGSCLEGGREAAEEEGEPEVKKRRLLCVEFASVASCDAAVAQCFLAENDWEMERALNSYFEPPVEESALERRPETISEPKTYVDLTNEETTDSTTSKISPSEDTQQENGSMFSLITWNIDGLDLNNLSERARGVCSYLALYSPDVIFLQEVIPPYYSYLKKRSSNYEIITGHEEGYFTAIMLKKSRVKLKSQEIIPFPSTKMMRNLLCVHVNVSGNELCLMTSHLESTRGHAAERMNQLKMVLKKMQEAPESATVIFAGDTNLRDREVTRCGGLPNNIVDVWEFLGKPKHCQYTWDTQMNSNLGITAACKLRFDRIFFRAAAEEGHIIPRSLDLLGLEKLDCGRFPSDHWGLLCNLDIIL
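System – recombinant human TDP2 · Amount – 120 nM TDP2 per well · Buffer or medium – Mg2+-containing Tris-HCl buffer, pH 7.5 · Reagent – T5PNP substrate, 5 mM · Dosing – 12.8 µM single point, 1% DMSO · Incubation – 2 h at 37 °C · Measured by – epi absorbance · Read-out basis – percent inhibition · Benchmarks – high control without enzyme, low control DMSO plus TDP2 · Repeats – singlicate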
PAD4 FP inh – blocks human protein arginine deiminase 4; inhibition, % at 6.36 µM; 0.41% of 330,000 active; Q9UM07; recombinant PAD4, RCA probe fluorescence polarization;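 active means percent inhibition above a cutoff equal to the mean of all tested compounds plus 3 SD, cut at about 15% in these data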;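 further: 0% = PAD4 with RCA probe and DMSO and 100% = probe without PAD4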
Apaf-1 inh conf2 – Apaf-1 inhibition, single-dose confirmed; shares compounds with Apaf1 inhib; reconstituted apoptosome, caspase-3 DEVD-Rh110 fluorescence; inhibition, % at 20 µM; 25% of 1,800 active; AID 504614;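 active means mean inhibition of at least 40% at 20 µM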;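 further: plate controls were DMSO wells for no effect and DEVD-CHO caspase inhibitor control wells for full effect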
Rh110 interf inh – counter-screen for Apaf-1 inhibitors: fluorescence interference; activation (fluorescence interference), % at 20 µM; 1,800 tested, under 10 active; Rh110 fluorescence interference, quenched caspase reaction; shares compounds with Apaf1 inhib;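 active means signal rise of 40% or more at 20 µM, treated as a fluorescence artifact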
Fluor interf inh – counter-screen for Apaf-1 inhibitors: fluorescence interference, dose response; 460 tested, under 10 active; shares compounds with Apaf1 inhib; fluorescence interference counterscreen, Apaf-1 assay format; IC50, µM; call rule not given here
PRMT1 inh conf – PRMT1 (human) inhibition, FP confirmation; inhibition, % at 2.79 µM; recombinant His-PRMT1, activity-based probe fluorescence polarization; 42% of 3,300 active; shares compounds with PRMT1 inh;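 active means mean inhibition across replicates above the hit cutoff derived for the earlier primary screen, cut at about 22% in these data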
TDP2 confirm – confirmation of human TDP2 inhibitors; AID 743263; shares compounds with TDP2 inh; 22% of 1,100 active; inhibition, % at 12.8 µM; recombinant human TDP2, absorbance read-out; in the data active means inhibition above about 25%;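 further: 0% = vehicle with enzyme and 100% = no enzyme buffer only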
The depositor's hits bear a star; · = no result shown; ! = repeats disagree. An excerpt weighted towards active compounds, which were near 2.6% of everything screened.

SMILES | Apaf1 inhib | GSTO1 counter | PRMT1 inh | TDP2 inh | PAD4 FP inh | Apaf-1 inh conf2 | Rh110 interf inh | TDP2 confirm | others
CC1(C)OC(=O)C2=C(C[C@@H](CCc3ccccc3)O[C@H]2CCc2cccc(Cl)c2)O1 | · | · | -2.2 | 2.3 | · | · | · | ·
C=CCOc1cccc(C2C(C(=O)c3ccco3)=C(O)C(=O)N2Cc2ccco2)c1 (centres undefined) | 4.2 | 4.8 | 3.6 | -13.5 | -8.1 | · | · | ·
CCCC1=NN2C(=N)/C(=C\c3ccc(SCc4ccco4)o3)C(=O)N=C2S1 | 25.3 | -92.7 | · | · | -3.7 | · | · | ·
Cc1cccc(NC(=S)Nc2cccc3ccccc23)c1 | 93.3* | 1.3 | 4.6 | 25.1* | -0.9 | 21.0 | 2.9 | -2.2
CC(C)(C)c1ccc(O)c(N=Cc2cc3c(cc2[N+](=O)[O-])OCO3)c1 | 13.7 | 18.6 | 6.9 | -5.8 | -2.8 | · | · | ·
O=C(CCCCn1cnc2c(=S)nc[nH]c21)Nc1ccc(C(=O)O)cc1 | · | · | 30.3* | 9.6 | · | · | · | · | PRMT1 inh conf=10.3
Cc1ccc(C)n1C(CC(=O)O)c1ccc(C#N)cc1 (centres undefined) | 2.2 | 3.3 | 27.0* | -3.7 | -1.2 | · | · | · | PRMT1 inh conf=-0.2
Cc1ccccc1OCC(=O)Nc1ccc([N+](=O)[O-])cc1 | -4.9 | -0.2 | 0.7 | 0.7 | -2.7 | · | · | ·
C=CCN(CC=C)C(=S)Nc1ccc2nsnc2c1 | 96.0* | 42.0* | 28.1* | 71.6* | -12.5 | 9.3 | -5.3 | 59.4*
O=C(NC1CCCCC1)C1c2ccccc2OCC(=O)N1CC(F)(F)F (centres undefined) | · | · | 0.6 | 6.4 | · | · | · | ·
Cc1cc(C)c(S(=O)(=O)Nc2ccc(O)cc2)cc1C | 3.0 | 6.9 | · | · | -0.1 | · | · | ·
Nc1ccc2nn(-c3ccccc3)nc2c1 | 93.2* | · | 7.8 | 26.9* | · | 31.5 | 14.2 | 12.9
CCOC(=O)C1=C(C)OC2(O)c3ccccc3C(=O)C12O (centres undefined) | 88.5* | 73.6* | -1.4 | 69.9* | -14.7 | 98.0* | 5.7 | 81.2* | Fluor interf inh=>100
O=C1CCN(Cc2ccccc2)C(=O)N1 | · | · | -0.2 | 5.4 | · | · | · | ·
Fc1ccc(NC(=S)Nc2cccc3cnccc23)cc1 | 95.1* | 14.8 | 9.7 | 30.2* | -13.9 | 20.9 | -0.3 | -1.3
CCCCCNC(=O)C(c1ccc(OC)cc1)n1c(=O)c(-c2ccco2)nc2ccccc21 (centres undefined) | · | · | 27.8* | 7.3 | · | · | · | · | PRMT1 inh conf=13.5
CSc1ccc(CNC(=O)C2CCC(=O)N(CCc3ccc(Cl)cc3)C2)cc1 (centres undefined) | · | · | -2.4 | 3.4 | · | · | · | ·
CC(=O)Nc1ccc(C(=O)CCl)cc1 | 4.9 | · | 2.1 | 2.7 | -9.0 | · | · | ·
CC(=O)C(C(C)=O)C1(O)C(=O)c2ccccc2C1=O | 86.0* | 74.8* | 5.4 | 44.4* | -11.7 | 87.4* | -2.1 | 68.2* | Fluor interf inh=>100
O=C(OC12CCCN(C1)/C(=C/c1ccccc1)C2)c1ccc(F)cc1 (centres undefined) | · | · | 0.5 | -8.8 | · | · | · | ·
O=C(NC1CCC(O)CC1)c1ccc(-c2ccc([N+](=O)[O-])cc2)o1 (centres undefined) | 3.0 | 11.9 | 35.5* | -3.0 | -4.7 | · | · | · | PRMT1 inh conf=5.5
COc1cc2c(cc1OC)-c1cc3ccc4c(c3c[n+]1CC2)OCO4 | 73.4* | 41.7* | 56.8* | 25.6* | -18.7 | 28.4 | -3.0 | 9.1
S=C(Nc1ccc(Cl)cc1)Nc1cccc2cnccc12 | 82.7* | 37.8* | 2.9 | 35.3* | -1.6 | 17.0 | -0.6 | 31.3*
CC1=C(C(=O)O)N2C(=O)C(NC(=O)c3c(F)cccc3F)C2SC1 (centres undefined) | 3.4 | · | -2.5 | -3.9 | · | · | · | ·
Nc1ccc(Br)c2cccnc12 | 84.9* | 10.5 | 5.9 | 47.0* | -16.9 | 46.3* | -0.6 | 40.9* | Fluor interf inh=>100
SMILES | Apaf1 inhib | GSTO1 counter | PRMT1 inh | TDP2 inh | PAD4 FP inh | Apaf-1 inh conf2 | Rh110 interf inh | TDP2 confirm | others
COC(=O)C(C(=O)OC)c1ccccc1CNS(=O)(=O)c1ccc(C)cc1 | · | · | 1.1 | -4.7 | · | · | · | ·
COc1ccc(N)c2c1OCCC2=O | 87.4* | 5.7 | 1.8 | 33.6* | -3.7 | 10.5 | 8.9 | -1.7
CCn1c(Cc2cccs2)nnc1SCC(=O)c1ccc(Cl)cc1 | · | · | -1.0 | 5.6 | · | · | · | ·
CC(C)C[C@H]1CNC(=O)C(=O)N1C[C@H]1CCCN1C[C@H](CC(C)C)N1C[C@H](CC(C)C)N(CCc2ccccc2)C(=O)C1=O | · | · | 1.6 | -7.0 | · | · | · | ·
Cc1cccc(C)c1OCC(=O)N/N=C/c1cc2c(cc1[N+](=O)[O-])OCO2 | -1.0 | 5.0 | 2.4 | 0.1 | -3.1 | · | · | ·
COc1ccc(O)c(C(c2c(C)[nH][nH]c2=O)c2c(C)[nH][nH]c2=O)c1 | 66.5* | 29.7 | 3.4 | 73.1* | -0.4 | 14.1 | -0.7 | 72.8*
CCCCCn1c(NC(=O)c2ccco2)c(S(=O)(=O)c2ccc(C)cc2)c2nc3ccccc3nc21 | 62.8* | 12.3 | 14.7 | 68.9* | -9.7 | 33.6 | 13.4 | 0.8
Fc1cccc(Cl)c1C1Nc2cccc3cccc(c23)N1 | 23.2 | 31.6 | 33.1* | 18.2 | -2.3 | · | · | · | PRMT1 inh conf=27.0*
Cc1ccc(S(=O)(=O)NC2=C(N3CCN(c4ccccc4F)CC3)C(=O)c3ccccc3C2=O)cc1 | 75.9* | 11.9 | 3.9 | 25.2*! | 1.3 | 19.8 | 1.8 | 1.4
COc1ccccc1N(CC(=O)NC1CCCC1)S(=O)(=O)c1ccc(C)cc1 | -0.8 | -1.4 | 2.0 | -6.5 | -1.4 | · | · | ·
CN1C(=O)c2ccc(Oc3ccccc3)cc2C1=O | -1.5 | 3.9 | 4.4 | -6.2 | 1.3 | · | · | ·
CC(=O)Nc1ccc(S(=O)(=O)NC2=C(N3CCN(c4ccc(F)cc4)CC3)C(=O)c3ccccc3C2=O)cc1 | 63.9* | 56.9* | -0.1 | 35.5* | -3.7 | 63.6* | 4.2 | 29.8* | Fluor interf inh=>100
CCC[C@H]1[C@@H](N(C)Cc2cccs2)CC[C@@]23CCCN2C(=O)CCC[C@@H]13 | · | · | -0.4 | -10.6 | · | · | · | ·
O=C(COC(=O)CSc1ccc([N+](=O)[O-])cc1)NCCCc1ccccc1 | 18.3 | 1.7 | 41.9* | -12.2 | 5.4 | · | · | · | PRMT1 inh conf=4.3
COc1ccc(C(=O)Nc2nc3c(s2)Cc2cc(OC)ccc2-3)cc1 | 96.6* | 5.1 | 3.8 | 31.8* | -16.8 | 59.0* | 4.2 | 37.6* | Fluor interf inh=>100
